Data as given in ChEMBL document CHEMBL1649552 (2009).
≈ marks a conversion by molar mass, not a printed value.

How the values were obtained:
Type in all cases: functional
Escherichia coli [1] = experiment: Antibacterial activity against Escherichia coli by CLSI M100-S17 method
Escherichia coli [2] = experiment: Antibacterial activity against Escherichia coli assessed as susceptible isolates by CLSI M100-S17 method
Escherichia coli [3] = experiment: Antibacterial activity against Escherichia coli assessed as intermediate isolates by CLSI M100-S17 method
Klebsiella pneumoniae [4] = experiment: Antibacterial activity against Klebsiella pneumoniae by CLSI M100-S17 method
Klebsiella pneumoniae [5] = experiment: Antibacterial activity against Klebsiella pneumoniae assessed as susceptible isolates by CLSI M100-S17 method
Klebsiella pneumoniae [6] = experiment: Antibacterial activity against Klebsiella pneumoniae assessed as intermediate isolates by CLSI M100-S17 method
Klebsiella oxytoca [7] = experiment: Antibacterial activity against Klebsiella oxytoca by CLSI M100-S17 method
Klebsiella oxytoca [8] = experiment: Antibacterial activity against Klebsiella oxytoca assessed as susceptible isolates by CLSI M100-S17 method
Klebsiella oxytoca [9] = experiment: Antibacterial activity against Klebsiella oxytoca assessed as intermediate isolates by CLSI M100-S17 method
Enterobacter cloacae [10] = experiment: Antibacterial activity against Enterobacter cloacae by CLSI M100-S17 method
Enterobacter cloacae [11] = experiment: Antibacterial activity against Enterobacter cloacae assessed as susceptible isolates by CLSI M100-S17 method
Enterobacter cloacae [12] = experiment: Antibacterial activity against Enterobacter cloacae assessed as intermediate isolates by CLSI M100-S17 method
Proteus mirabilis [13] = experiment: Antibacterial activity against Proteus mirabilis by CLSI M100-S17 method
Proteus mirabilis [14] = experiment: Antibacterial activity against Proteus mirabilis assessed as susceptible isolates by CLSI M100-S17 method
Proteus mirabilis [15] = experiment: Antibacterial activity against Proteus mirabilis assessed as intermediate isolates by CLSI M100-S17 method
Serratia marcescens [16] = experiment: Antibacterial activity against Serratia marcescens by CLSI M100-S17 method
Serratia marcescens [17] = experiment: Antibacterial activity against Serratia marcescens assessed as susceptible isolates by CLSI M100-S17 method
Serratia marcescens [18] = experiment: Antibacterial activity against Serratia marcescens assessed as intermediate isolates by CLSI M100-S17 method
Pseudomonas aeruginosa [19] = experiment: Antibacterial activity against Pseudomonas aeruginosa by CLSI M100-S17 method
Pseudomonas aeruginosa [20] = experiment: Antibacterial activity against Pseudomonas aeruginosa assessed as susceptible isolates by CLSI M100-S17 method
Pseudomonas aeruginosa [21] = experiment: Antibacterial activity against Pseudomonas aeruginosa assessed as intermediate isolates by CLSI M100-S17 method
Pseudomonas aeruginosa [22] = experiment: Antibacterial activity against Pseudomonas aeruginosa assessed as resistant isolates by CLSI M100-S17 method
[23] = test system: Stenotrophomonas maltophilia; experiment: Antibacterial activity against Stenotrophomonas maltophilia by CLSI M100-S17 method
Acinetobacter baumannii [24] = experiment: Antibacterial activity against Acinetobacter baumannii by CLSI M100-S17 method
Acinetobacter baumannii [25] = experiment: Antibacterial activity against Acinetobacter baumannii assessed as susceptible isolates by CLSI M100-S17 method
Acinetobacter baumannii [26] = experiment: Antibacterial activity against Acinetobacter baumannii assessed as intermediate isolates by CLSI M100-S17 method
Acinetobacter baumannii [27] = experiment: Antibacterial activity against Acinetobacter baumannii assessed as resistant isolates by CLSI M100-S17 method
Moraxella catarrhalis [28] = experiment: Antibacterial activity against Moraxella catarrhalis by CLSI M100-S17 method
Escherichia coli [29] = experiment: Antibacterial activity against Escherichia coli by CLSI M100-S17 method in presence of Tazobactam
How it was run: (§1)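 CLSI broth microdilution on clinical isolates, using frozen in-house-prepared panels of test and comparator agents. MICs were read after 20 to 24 h incubation at 35°C in ambient air. Susceptible/intermediate categories were assigned by CLSI M100-S17 guidelines.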

Escherichia coli [30] = experiment: Antibacterial activity against Escherichia coli assessed as susceptible isolates by CLSI M100-S17 method in presence of Tazobactam; how it was run: as §1
Escherichia coli [31] = experiment: Antibacterial activity against Escherichia coli assessed as intermediate isolates by CLSI M100-S17 method in presence of Tazobactam; how it was run: as §1
Escherichia coli [32] = experiment: Antibacterial activity against Escherichia coli assessed as resistant isolates by CLSI M100-S17 method in presence of Tazobactam
How it was run: (§2)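 Clinical isolates were tested by CLSI broth microdilution in frozen, in-house-prepared 96-well panels of the test agent and comparator agents. MICs were read and classed as susceptible, intermediate or resistant using CLSI M100-S17 breakpoints. The value is the share of isolates in each category.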

Klebsiella pneumoniae [33] = experiment: Antibacterial activity against Klebsiella pneumoniae by CLSI M100-S17 method in presence of Tazobactam; how it was run: as §1
Klebsiella pneumoniae [34] = experiment: Antibacterial activity against Klebsiella pneumoniae assessed as susceptible isolates by CLSI M100-S17 method in presence of Tazobactam; how it was run: as §1
Klebsiella pneumoniae [35] = experiment: Antibacterial activity against Klebsiella pneumoniae assessed as intermediate isolates by CLSI M100-S17 method in presence of Tazobactam; how it was run: as §1
Klebsiella pneumoniae [36] = experiment: Antibacterial activity against Klebsiella pneumoniae assessed as resistant isolates by CLSI M100-S17 method in presence of Tazobactam; how it was run: as §2
Klebsiella oxytoca [37] = experiment: Antibacterial activity against Klebsiella oxytoca by CLSI M100-S17 method in presence of Tazobactam; how it was run: as §1
Klebsiella oxytoca [38] = experiment: Antibacterial activity against Klebsiella oxytoca assessed as susceptible isolates by CLSI M100-S17 method in presence of Tazobactam; how it was run: as §1
Klebsiella oxytoca [39] = experiment: Antibacterial activity against Klebsiella oxytoca assessed as intermediate isolates by CLSI M100-S17 method in presence of Tazobactam; how it was run: as §1
Klebsiella oxytoca [40] = experiment: Antibacterial activity against Klebsiella oxytoca assessed as resistant isolates by CLSI M100-S17 method in presence of Tazobactam; how it was run: as §2
Enterobacter cloacae [41] = experiment: Antibacterial activity against Enterobacter cloacae by CLSI M100-S17 method in presence of Tazobactam; how it was run: as §1
Enterobacter cloacae [42] = experiment: Antibacterial activity against Enterobacter cloacae assessed as susceptible isolates by CLSI M100-S17 method in presence of Tazobactam; how it was run: as §1
Enterobacter cloacae [43] = experiment: Antibacterial activity against Enterobacter cloacae assessed as intermediate isolates by CLSI M100-S17 method in presence of Tazobactam; how it was run: as §1
Enterobacter cloacae [44] = experiment: Antibacterial activity against Enterobacter cloacae assessed as resistant isolates by CLSI M100-S17 method in presence of Tazobactam; how it was run: as §2
Proteus mirabilis [45] = experiment: Antibacterial activity against Proteus mirabilis by CLSI M100-S17 method in presence of Tazobactam; how it was run: as §1
Proteus mirabilis [46] = experiment: Antibacterial activity against Proteus mirabilis assessed as susceptible isolates by CLSI M100-S17 method in presence of Tazobactam; how it was run: as §1
Proteus mirabilis [47] = experiment: Antibacterial activity against Proteus mirabilis assessed as intermediate isolates by CLSI M100-S17 method in presence of Tazobactam; how it was run: as §2
Serratia marcescens [48] = experiment: Antibacterial activity against Serratia marcescens by CLSI M100-S17 method in presence of Tazobactam; how it was run: as §1
Serratia marcescens [49] = experiment: Antibacterial activity against Serratia marcescens assessed as susceptible isolates by CLSI M100-S17 method in presence of Tazobactam; how it was run: as §1
Serratia marcescens [50] = experiment: Antibacterial activity against Serratia marcescens assessed as intermediate isolates by CLSI M100-S17 method in presence of Tazobactam; how it was run: as §1
Serratia marcescens [51] = experiment: Antibacterial activity against Serratia marcescens assessed as resistant isolates by CLSI M100-S17 method in presence of Tazobactam; how it was run: as §2
Pseudomonas aeruginosa [52] = experiment: Antibacterial activity against Pseudomonas aeruginosa by CLSI M100-S17 method in presence of Tazobactam; how it was run: as §1
Pseudomonas aeruginosa [53] = experiment: Antibacterial activity against Pseudomonas aeruginosa assessed as susceptible isolates by CLSI M100-S17 method in presence of Tazobactam; how it was run: as §1
Pseudomonas aeruginosa [54] = experiment: Antibacterial activity against Pseudomonas aeruginosa assessed as intermediate isolates by CLSI M100-S17 method in presence of Tazobactam; how it was run: as §1
Pseudomonas aeruginosa [55] = experiment: Antibacterial activity against Pseudomonas aeruginosa assessed as resistant isolates by CLSI M100-S17 method in presence of Tazobactam; how it was run: as §2
[56] = test system: Stenotrophomonas maltophilia; experiment: Antibacterial activity against Stenotrophomonas maltophilia by CLSI M100-S17 method in presence of Tazobactam; how it was run: as §1
Acinetobacter baumannii [57] = experiment: Antibacterial activity against Acinetobacter baumannii by CLSI M100-S17 method in presence of Tazobactam; how it was run: as §1
Acinetobacter baumannii [58] = experiment: Antibacterial activity against Acinetobacter baumannii assessed as susceptible isolates by CLSI M100-S17 method in presence of Tazobactam; how it was run: as §1
Acinetobacter baumannii [59] = experiment: Antibacterial activity against Acinetobacter baumannii assessed as intermediate isolates by CLSI M100-S17 method in presence of Tazobactam; how it was run: as §2
Moraxella catarrhalis [60] = experiment: Antibacterial activity against Moraxella catarrhalis by CLSI M100-S17 method in presence of Tazobactam; how it was run: as §1

C[C@@H](O)[C@H]1C(=O)N2C(C(=O)O)=C(S[C@@H]3CN[C@H](C(=O)N(C)C)C3)[C@H](C)[C@H]12 [MEROPENEM]
MIC50 (Escherichia coli [1]): ≤ 0.06 µg/mL | MIC90 (Escherichia coli [1]): ≤ 0.06 µg/mL | Activity (Escherichia coli [2]): 100% | Activity (Escherichia coli [3]): 0% | MIC50 (Klebsiella pneumoniae [4]): ≤ 0.06 µg/mL | MIC90 (Klebsiella pneumoniae [4]): ≤ 0.06 µg/mL | Activity (Klebsiella pneumoniae [5]): 100% | Activity (Klebsiella pneumoniae [6]): 0% | MIC50 (Klebsiella oxytoca [7]): ≤ 0.06 µg/mL | MIC90 (Klebsiella oxytoca [7]): ≤ 0.06 µg/mL | Activity (Klebsiella oxytoca [8]): 100% | Activity (Klebsiella oxytoca [9]): 0% | MIC50 (Enterobacter cloacae [10]): ≤ 0.06 µg/mL | MIC90 (Enterobacter cloacae [10]): ≤ 0.06 µg/mL | Activity (Enterobacter cloacae [11]): 100% | Activity (Enterobacter cloacae [12]): 0% | MIC50 (Proteus mirabilis [13]): ≤ 0.06 µg/mL | MIC90 (Proteus mirabilis [13]): ≤ 0.06 µg/mL | Activity (Proteus mirabilis [14]): 100% | Activity (Proteus mirabilis [15]): 0% | MIC50 (Serratia marcescens [16]): ≤ 0.06 µg/mL | MIC90 (Serratia marcescens [16]): ≤ 0.06 µg/mL | Activity (Serratia marcescens [17]): 100% | Activity (Serratia marcescens [18]): 0% | MIC50 (Pseudomonas aeruginosa [19]): 0.5 µg/mL (≈ 1.3 µM) | MIC90 (Pseudomonas aeruginosa [19]): 8 µg/mL (≈ 20.9 µM) | Activity (Pseudomonas aeruginosa [20]): 87.8% | Activity (Pseudomonas aeruginosa [21]): 4.1% | Activity (Pseudomonas aeruginosa [22]): 8.1% | MIC50 [23]: > 64 µg/mL | MIC90 [23]: > 64 µg/mL | MIC50 (Acinetobacter baumannii [24]): 0.5 µg/mL (≈ 1.3 µM) | MIC90 (Acinetobacter baumannii [24]): 4 µg/mL (≈ 10.4 µM) | Activity (Acinetobacter baumannii [25]): 92% | Activity (Acinetobacter baumannii [26]): 0% | Activity (Acinetobacter baumannii [27]): 8% | MIC (Moraxella catarrhalis [28]): ≤ 0.06 µg/mL | MIC50 (Moraxella catarrhalis [28]): ≤ 0.06 µg/mL | MIC90 (Moraxella catarrhalis [28]): ≤ 0.06 µg/mL

CCN1CCN(C(=O)N[C@@H](C(=O)N[C@@H]2C(=O)N3[C@@H]2SC(C)(C)[C@@H]3C(=O)O)c2ccccc2)C(=O)C1=O [PIPERACILLIN]
MIC50 (Escherichia coli [29]): 2 µg/mL | MIC90 (Escherichia coli [29]): 4 µg/mL | Activity (Escherichia coli [30]): 97.6% | Activity (Escherichia coli [31]): 1% | Activity (Escherichia coli [32]): 1.4% | MIC50 (Klebsiella pneumoniae [33]): 2 µg/mL | MIC90 (Klebsiella pneumoniae [33]): 8 µg/mL | Activity (Klebsiella pneumoniae [34]): 96.7% | Activity (Klebsiella pneumoniae [35]): 1.3% | Activity (Klebsiella pneumoniae [36]): 2% | MIC50 (Klebsiella oxytoca [37]): 2 µg/mL | MIC90 (Klebsiella oxytoca [37]): 16 µg/mL | Activity (Klebsiella oxytoca [38]): 90% | Activity (Klebsiella oxytoca [39]): 1% | Activity (Klebsiella oxytoca [40]): 9% | MIC50 (Enterobacter cloacae [41]): 2 µg/mL | MIC90 (Enterobacter cloacae [41]): 64 µg/mL | Activity (Enterobacter cloacae [42]): 82.6% | Activity (Enterobacter cloacae [43]): 8.4% | Activity (Enterobacter cloacae [44]): 9% | MIC50 (Proteus mirabilis [45]): 2 µg/mL | MIC90 (Proteus mirabilis [45]): 64 µg/mL | Activity (Proteus mirabilis [46]): 100% | Activity (Proteus mirabilis [47]): 0% | MIC50 (Serratia marcescens [48]): 2 µg/mL | MIC90 (Serratia marcescens [48]): 8 µg/mL | Activity (Serratia marcescens [49]): 94.4% | Activity (Serratia marcescens [50]): 4.7% | Activity (Serratia marcescens [51]): 0.9% | MIC50 (Pseudomonas aeruginosa [52]): 4 µg/mL | MIC90 (Pseudomonas aeruginosa [52]): 64 µg/mL | Activity (Pseudomonas aeruginosa [53]): 92.7% | Activity (Pseudomonas aeruginosa [54]): 0% | Activity (Pseudomonas aeruginosa [55]): 7.3% | MIC50 [56]: > 512 µg/mL | MIC90 [56]: > 512 µg/mL | MIC50 (Acinetobacter baumannii [57]): 4 µg/mL | MIC90 (Acinetobacter baumannii [57]): > 512 µg/mL | Activity (Acinetobacter baumannii [58]): 76% | Activity (Acinetobacter baumannii [59]): 12% | MIC (Moraxella catarrhalis [60]): ≤ 1 µg/mL | MIC50 (Moraxella catarrhalis [60]): ≤ 1 µg/mL | MIC90 (Moraxella catarrhalis [60]): ≤ 1 µg/mL
